Compounds with a hit are over-represented: about 1.8% of the library has one in this group of screens.
UHRF1 binding: human UHRF1 methylated DNA binding inhibitors | Q96T88 | UHRF1 binding to methylated oligo, TR-FRET | inhibition, % at 4.4 µM | 0.75% of 370,000 active | AID 687016; in the data active means inhibition above about 21%;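 further: UHRF1 SRA domain binding a hemimethylated CpG hairpin DNA probe; 0% = median of test compound wells and 100% = reference inhibitor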
Target sequence (Q96T88 whole entry, looked up, the tested form may be a part): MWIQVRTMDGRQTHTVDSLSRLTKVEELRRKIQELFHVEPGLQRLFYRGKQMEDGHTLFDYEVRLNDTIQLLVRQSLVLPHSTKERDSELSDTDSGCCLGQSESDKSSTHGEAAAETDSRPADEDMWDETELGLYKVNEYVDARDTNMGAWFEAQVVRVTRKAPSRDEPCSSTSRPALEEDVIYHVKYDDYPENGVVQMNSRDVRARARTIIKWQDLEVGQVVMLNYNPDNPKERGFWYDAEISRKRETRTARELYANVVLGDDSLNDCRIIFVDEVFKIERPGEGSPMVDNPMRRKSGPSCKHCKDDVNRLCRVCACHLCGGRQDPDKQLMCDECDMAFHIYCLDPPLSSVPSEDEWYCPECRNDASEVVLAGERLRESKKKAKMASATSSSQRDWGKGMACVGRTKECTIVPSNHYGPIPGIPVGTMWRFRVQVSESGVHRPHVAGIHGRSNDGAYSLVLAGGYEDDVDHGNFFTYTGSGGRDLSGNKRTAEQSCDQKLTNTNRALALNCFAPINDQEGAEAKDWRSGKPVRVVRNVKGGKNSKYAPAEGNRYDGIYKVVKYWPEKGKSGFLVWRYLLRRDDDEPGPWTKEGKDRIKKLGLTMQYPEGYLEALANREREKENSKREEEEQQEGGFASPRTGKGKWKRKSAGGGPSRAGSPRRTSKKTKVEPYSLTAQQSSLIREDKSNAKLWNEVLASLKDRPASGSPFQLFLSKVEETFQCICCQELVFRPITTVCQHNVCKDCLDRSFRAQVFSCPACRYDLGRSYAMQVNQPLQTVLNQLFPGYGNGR
CASP6 VEID inh: caspase-6 (human) enzyme inhibition | AID 686996 | 0.53% of 350,000 active | purified caspase-6, Z-VEID-R110 cleavage fluorescence | P55212 | inhibition, % at 12.5 µM;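 active means mean inhibition across replicates at least about 35%, with every replicate also reaching that limit, limit read from the data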;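 further: 0% = median of neutral control wells and 100% = no fluorescence left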
LEDGF integ inh: blocks HIV-1 LEDGF/p75-dependent DNA integration; TR-FRET IN-LEDGF/p75 DNA integration, Eu/Cy5; AID 743269; inhibition, % at 3.7 µM; 0.64% of 370,000 active;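 active means inhibition above the screen-wide mean plus 3 SD, cut at about 13% in these data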;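 further: signal is the Cy5 over europium emission ratio at 671 and 618 nm; 0% = plate median of compound wells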
MBD2 DNA inh: blocks human MBD2 binding to methylated DNA. Q9UBB5. TR-FRET, MBD2 binding to methylated oligonucleotide. inhibition, % at 4.4 µM. 0.31% of 370,000 active. AID 686964; in the data active means inhibition above about 13%
NSD2 inh: NSD2 (human) methyltransferase inhibition. NSD2 peptide methylation, AlphaScreen, 120 min. inhibition, % at 12.5 µM. 0.54% of 310,000 active; in the data active means inhibition above about 50%
TDP2 absorb: blocks human TDP2 phosphodiesterase activity | O95551 | recombinant TDP2, T5PNP hydrolysis, p-nitrophenol absorbance 415 nm | inhibition, % at 12.8 µM | 0.34% of 370,000 active | AID 720702;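 active means inhibition above the mean of all tested compounds plus 3 SD, set per campaign, cut at about 25% in these data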;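 further: 0% = DMSO with enzyme and 100% = buffer with substrate but no TDP2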
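test system = human TDP2 enzyme | input = TDP2 enzyme at 120 nM final | medium = 50 mM Tris-HCl pH 7.5 with Mg2+, KCl, DTT, BSA | also added = T5PNP substrate, 5 mM | times = 2 h at 37 °C | technique = epi absorbance | benchmarks = high control without enzyme, low control DMSO plus TDP2 | replication = each compound tested once, singlicate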
TDP2 inh conf: confirmation of human TDP2 inhibitors | shares compounds with TDP2 absorb | recombinant human TDP2, absorbance read-out | inhibition, % at 12.8 µM | 22% of 1,100 active; in the data active means inhibition above about 25%;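 further: 0% = vehicle with enzyme and 100% = no enzyme buffer only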
IN multimer up: counter-screen for LEDGF/p75 integration inhibitors: HIV-1 integrase multimerization activators. AID 1053131. 17% of 2,000 active. activation, % at 7.7 µM. shares compounds with LEDGF integ inh. TR-FRET HIV-1 integrase multimerization, biochemical; in the data active means activation above about 8.9%
TRFRET interf: TR-FRET optical interference, LEDGF/p75 integration counter-screen; shares compounds with LEDGF integ inh; TR-FRET optical interference counterscreen, HIV-1 IN multimerization; inhibition, % at 7.7 µM; 2,000 tested, under 10 active; AID 1053135;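 active means inhibition above the mean over all tested compounds plus 3 SD, which no compound reached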;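 further: 0% = integrase with antibodies and DMSO and 100% = antibodies without integrase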
LEDGF integ conf: LEDGF/p75-dependent HIV-1 integration inhibition, confirmation. shares compounds with LEDGF integ inh. TR-FRET LEDGF/p75-dependent HIV-1 integration, biochemical. inhibition, % at 3.7 µM. 36% of 2,000 active; in the data active means inhibition above about 14%
* hit, by the source's call; / = no result given.

SMILES | UHRF1 binding | CASP6 VEID inh | LEDGF integ inh | MBD2 DNA inh | NSD2 inh | TDP2 absorb | TDP2 inh conf | IN multimer up | TRFRET interf | LEDGF integ conf
Cc1ccc(NC(=O)C2CCN(C(=O)[C@@H]3Cc4ccccc4CN3)CC2)c(C)c1 | 8.6 | 1.4 | 0.9 | 4.8 | -3.8 | 25.4* | 1.6 | / | / | /
O=S(=O)(O)c1cc(O)ccc1O | 1.1 | 0.5 | -0.4 | -3.2 | / | 2.0 | / | / | / | /
O=C(O)c1ccc(NC2=C/C(=N/S(=O)(=O)c3ccccc3)c3ccccc3C2=O)cc1 | 8.0 | 99.0* | 49.3* | -10.8 | / | 72.0* | 76.9* | 6.5 | -23.2 | 72.5*
O=C(C[C@H]1CC[C@H]2[C@@H](COC[C@@H](O)CN2C(=O)Nc2ccccc2)O1)NCCc1ccncc1 | / | 0.6 | / | / | / | / | / | / | / | /
Nc1ccc(Br)c2cccnc12 | 4.1 | 30.3 | 54.1* | -15.4 | 99.0* | 47.0* | 40.9* | 1.2 | -4.4 | 52.9*
C[C@@H]1CN([C@@H](C)CO)C(=O)c2cc(-c3ccc(F)cc3)cnc2O[C@@H]1CN(C)C(=O)c1ccccc1F | / | -2.2 | / | / | / | / | / | / | / | /
N#CC1=C(N)Oc2n[nH]c(-c3cccs3)c2C1c1cccs1 (stereo not drawn) | -10.6 | / | 2.9 | -9.4 | -1.3 | 29.3* | 1.1 | / | / | /
O=C1C(Nc2ccc(O)cc2)=C/C(=N/S(=O)(=O)c2cccs2)c2ccccc21 | 2.8 | 99.1* | 55.5* | -10.7 | / | 78.0* | 77.8* | 7.1 | -25.6 | 70.1*
Oc1ccc(C2=NNC(c3ccc(O)cc3)=NN2)cc1 | -2.4 | -1.0 | 1.0 | -7.4 | 0.1 | 28.4* | -0.7 | / | / | /
O=C(NCC(c1cccs1)N1CCOCC1)c1cc([N+](=O)[O-])cc([N+](=O)[O-])c1 (stereo not drawn) | 1.4 | 0.4 | -0.8 | 7.2 | -0.3 | 5.8 | / | / | / | /
CCCNC1=C(N(C(C)=O)c2cccc(F)c2)C(=O)c2ccccc2C1=O | 0.8 | 80.1* | 16.6* | -11.7 | 78.1* | 26.1* | 25.1* | -2.5 | 8.9 | 14.0*
CC(=O)Oc1cccc2c1C(=O)c1c(OC(C)=O)cc(C(=O)O)cc1C2=O | -4.8 | / | -0.8 | -4.6 | / | 3.2 | / | / | / | /
Cc1cccc(NC2=C(NCCO)C(=O)c3ccccc3C2=O)c1 | -0.8 | 91.5* | 20.2* | -14.8 | 41.3 | 57.7* | 1.8 | 3.5 | -12.7 | -0.4
C[C@@H]1CN([C@@H](C)CO)C(=O)c2cc(NS(=O)(=O)c3ccc(F)cc3)ccc2O[C@H]1CN(C)S(=O)(=O)c1cccs1 | / | 1.9 | / | / | / | / | / | / | / | /
COc1cccc(C=Nc2ccc(N3CCOCC3)cc2)c1O | 1.4 | -2.9 | 17.9* | 0.9 | 1.4 | 23.9 | / | 1.5 | -7.7 | -3.0
C[C@H]1CN([C@@H](C)CO)C(=O)c2cc(NC(=O)C3CC3)ccc2O[C@H]1CN(C)C | / | -1.8 | / | / | / | / | / | / | / | /
CCOc1ccc(S(=O)(=O)N2CCCCC2)cc1NC(=O)c1c(CC)noc1C | -4.2 | 1.0 | -1.0 | -3.4 | -1.8 | 25.1* | -7.9 | / | / | /
C(=NN=C(NN=Cc1cccs1)NN=Cc1cccs1)c1cccs1 | 4.8 | -2.6 | 34.0* | -4.2 | / | 54.4* | -0.8 | 0.4 | -1.3 | -11.3
COC1CCN(Cc2c(C(=O)N3C[C@@H](C)O[C@@H](C)C3)nc3ccc(Cl)cn23)CC1 | -0.6 | -0.1 | 0.4 | -1.2 | -1.8 | -9.4 | / | / | / | /
COc1ccc2c3c(n(C)c2c1)[C@H](CO)N(C(=O)C1CCCCC1)CC31CN(C(=O)Nc2cccc(F)c2)C1 | / | 0.4 | / | / | / | / | / | / | / | /
CCNC(=O)[C@@H]1[C@@H](CO)[C@@H]2Cn3c(ccc(-c4ccccc4)c3=O)[C@@H]2N1C(=O)C1CC1 | / | 2.2 | / | / | / | / | / | / | / | /
COC(=O)[C@@H]1[C@@H](CO)[C@@H]2Cn3c(ccc(-c4ccccc4)c3=O)[C@@H]2N1C(=O)CC1CC1 | / | -5.1 | / | / | / | / | / | / | / | /
COC(=O)c1sccc1NC(=O)c1ccc(C)cc1 | 1.4 | -0.4 | 5.0 | -3.7 | -0.5 | -23.3 | / | / | / | /
CCOc1ccccc1NC(=O)N1CCCC1C(=O)NCc1cccs1 (stereo not drawn) | 0.8 | / | -0.9 | 1.3 | -8.9 | 7.3 | / | / | / | /
Nc1ccc(C#Cc2ccc3c(=O)c4ccccc4oc3c2)cc1 | 23.1* | -1.5 | 9.2 | 12.2 | / | 26.9* | -3.4 | / | / | /
SMILES | UHRF1 binding | CASP6 VEID inh | LEDGF integ inh | MBD2 DNA inh | NSD2 inh | TDP2 absorb | TDP2 inh conf | IN multimer up | TRFRET interf | LEDGF integ conf
Cc1cc(NC2=CC(=O)C(=O)c3ccccc32)no1 | -7.3 | 48.5* | 15.7* | -10.8 | -1.3 | 29.2* | 69.2* | 4.5 | -15.9 | 51.9*
CC1=NN(c2ccc(C)c(C)c2)C(=O)C1C(c1cccc(O)c1)C1C(=O)N(c2ccc(C)c(C)c2)N=C1C (stereo not drawn) | 6.9 | / | 41.8* | 9.4 | 1.4 | 80.3* | 18.8 | -1.0 | 3.5 | -0.1
CN(C(=S)Nc1cccnc1)c1ccc(O)cc1 | 14.0 | 28.9 | 29.2* | 4.4 | 4.9 | 29.5* | 9.7 | 0.8 | -2.9 | 7.1
COc1ccc(NC(=O)CCCN2C(=O)/C(=C\c3ccco3)SC2=S)cc1 | -3.9 | / | 2.4 | -0.7 | 0.7 | 0.2 | / | / | / | /
Cc1ccccc1NC(=O)NC1(C(=O)N2CCOCC2)CCCCC1 | 1.2 | 1.1 | 5.3 | 1.9 | 6.2 | -7.0 | / | / | / | /
COc1cccc(NC(=O)C2CC(=O)N=C(N)S2)c1 (stereo not drawn) | -1.6 | / | 16.9* | -5.5 | 5.0 | 5.3 | / | 0.3 | -1.7 | 1.0
Cc1cc(C)cc(C(=O)N/N=C/c2ccoc2)c1 | 3.6 | 5.6 | 3.4 | -4.0 | -2.1 | 8.2 | / | / | / | /
C[C@H](CO)N1C[C@H](C)[C@@H](CN(C)C)Oc2c(NC(=O)Nc3ccc4c(c3)OCO4)cccc2C1=O | / | 0.0 | / | / | / | / | / | / | / | /
C[C@@H]1CN([C@H](C)CO)C(=O)Cc2cc(NC(=O)C3CCCCC3)ccc2O[C@@H]1CN(C)S(=O)(=O)c1ccccc1 | / | 2.5 | / | / | / | / | / | / | / | /
C[C@H]1CN([C@@H](C)CO)S(=O)(=O)c2ccc(C#CC3(O)CCCC3)cc2O[C@H]1CN(C)C(=O)Cc1cccnc1 | / | 1.8 | / | / | / | / | / | / | / | /

Screens from PubChem.
